Assay results reported in ChEMBL document CHEMBL1177885, “Synthesis and biological activity of 2-(trifluoromethyl)-1H-benzimidazole derivatives against some protozoa and Trichinella spiralis” (Eur J Med Chem, 2010).
Active and inactive are the calls of the source. The rule behind the calls is not given here.

What was measured:
Trichinella spiralis [1] = assay: Antitrichinellosis activity against adult phase of Trichinella spiralis ML infected in mouse assessed as reduction of parasites level at 50 mg/kg administered 3 days after postinfection measured after 6 days relative to control; format: functional; set-up: scale not given: the % may be the effect or the level left
In short: (§1)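 Groups of six mice were infected with 800 muscle larvae and given a single dose on day 3 post-infection. Mice were killed on day 6 post-infection and intestinal adults recovered. Read-out was percent adult load reduction.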

Trichinella spiralis [2] = assay: Antitrichinellosis activity against Trichinella spiralis ML assessed as reduction of parasites viability at 0.18 uM after 3 days by MTT assay; format: functional
In short: (§2)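 1000 muscle larvae per well in RPMI 1640 were exposed to 0.18, 0.37 or 1.80 compound for 3 days at 37 °C in humid 5% CO2, with medium and compound renewed daily. Viability was read by MTT colorimetry as percent reduction of metabolic activity.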

Trichinella spiralis [3] = assay: Antitrichinellosis activity against adult phase of Trichinella spiralis ML infected in mouse assessed as reduction of parasites level at 75 mg/kg administered 3 days after postinfection measured after 6 days relative to control; format: functional; set-up: scale not given: the % may be the effect or the level left; in short: as §1
Trichinella spiralis [4] = assay: Antitrichinellosis activity against Trichinella spiralis ML assessed as reduction of parasites viability at 0 37 uM after 3 days by MTT assay; format: functional; in short: as §2
Trichinella spiralis [5] = assay: Antitrichinellosis activity against Trichinella spiralis ML assessed as reduction of parasites viability at 1.8 uM after 3 days by MTT assay; format: functional; in short: as §2
Entamoeba histolytica = assay: Antiprotozoal activity against Entamoeba histolytica HM-1:IMSS after 48 hrs; format: functional, organism-based
In short: (§3)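 Trophozoites were grown in modified TYI-S-33 with 10% calf serum, with bovine bile added for Giardia. 5 × 10⁴ trophozoites (Giardia, Trichomonas) or 6 × 10³ (Entamoeba) were exposed to increasing concentrations for 48 h at 37 °C, with DMSO as negative control. Cells were washed, regrown 48 h drug-free, and counted. IC50 was by Probit analysis, in triplicate, repeated at least twice.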

Trichomonas vaginalis = assay: Antiprotozoal activity against Trichomonas vaginalis G3 after 48 hrs; format: functional, organism-based; details: G3, 48 h; in short: as §3
Leishmania mexicana = assay: Antileishmanial activity against Leishmania mexicana MHOM/MX92/UAY68 after 48 hrs; format: functional, organism-based; details: MHOM/MX92/UAY68, 48 h
In short: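 Promastigotes at 2 × 10⁴/mL in RPMI 1640 with 10% FBS, 26 °C, were exposed to 0.1, 0.5, 1.5, 10 and 20 (final) of compound, with DMSO as negative control. Each concentration was run in triplicate. Parasites were fixed in 0.14 M NaCl/3.7% formaldehyde and counted in a Neubauer chamber.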

Giardia intestinalis = assay: Antiprotozoal activity against Giardia intestinalis IMSS:0989:1 after 48 hrs; format: functional, organism-based; details: Giardia duodenalis, IMSS:0989:1, 48 h; in short: as §3
Trichinella spiralis [6] = assay: Antitrichinellosis activity against muscle larvae pahse of Trichinella spiralis ML larvae infected in mouse assessed as reduction of parasites level at 75 mg/kg administered for 7 consecutive days from day 28 postinfection measured on day 7 relative to control; format: functional; set-up: scale not given: the % may be the effect or the level left
In short: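 Groups of 10 mice were infected with 800 muscle larvae and treated at 75 mg/Kg from day 28 post-infection for 7 consecutive days. Mice were killed 7 days after treatment and muscle larvae recovered. Read-out was percent larval load reduction.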

SMILES | IC50 (Entamoeba histolytica) [µM] | IC50 (Trichomonas vaginalis) [µM] | IC50 (Leishmania mexicana) [µM] | IC50 (Giardia intestinalis) [µM] | Activity (Trichinella spiralis [1]) | Activity (Trichinella spiralis [2]) [%] | Activity (Trichinella spiralis [3]) [%] | Activity (Trichinella spiralis [4]) [%] | Activity (Trichinella spiralis [5]) [%] | Activity (Trichinella spiralis [6]) [%]
N=C(N)c1ccc(OCCCCCOc2ccc(C(=N)N)cc2)cc1 [PENTAMIDINE] |  |  | 2.42 |  |  |  |  |  |  | 
CCCSc1ccc2[nH]c(NC(=O)OC)nc2c1 [ALBENDAZOLE] |  |  |  |  | 62% | 58.6 | 73 | 61.9 | 67 | 63
FC(F)(F)c1nc2cc(Cl)c(Cl)cc2[nH]1 |  | 0.235 | 20.8 |  |  |  |  |  | 19 | 
Cc1ncc([N+](=O)[O-])n1CCO [METRONIDAZOLE] |  | 0.216 |  |  |  |  |  |  |  | 
CSc1nc2cc(Oc3cccc4ccccc34)c(Cl)cc2[nH]1 |  |  |  |  | 28% |  |  |  |  | 24
FC(F)(F)c1nc2cc(Oc3cccc(Cl)c3Cl)ccc2[nH]1 | 0.018 | 0.535 |  | 0.054 |  | 20 |  | 24 | 29 | 
CSc1nc2cc(Cl)c(Oc3cccc(Cl)c3Cl)cc2[nH]1 [TRICLABENDAZOLE] |  |  |  |  | 41% |  | 7 |  |  | 25

Continued, in another order:

IC50 (Entamoeba histolytica) [µM] | IC50 (Trichomonas vaginalis) [µM] | IC50 (Leishmania mexicana) [µM] | IC50 (Giardia intestinalis) [µM] | SMILES | Activity (Trichinella spiralis [1]) | Activity (Trichinella spiralis [2]) [%] | Activity (Trichinella spiralis [3]) [%] | Activity (Trichinella spiralis [4]) [%] | Activity (Trichinella spiralis [5]) [%] | Activity (Trichinella spiralis [6]) [%]
0.019 | 0.086 | 13.8 | 0.005 | FC(F)(F)c1nc2cc(Oc3cccc4ccccc34)c(Cl)cc2[nH]1 | 69% | 43 | 80 | 50 | 65 | 40
0.017 | 0.451 | 50.1 | 0.012 | Cn1c(C(F)(F)F)nc2cc(Cl)c(Oc3cccc4ccccc34)cc21 |  | 6 |  | 14 | 18 | 
0.02 |  |  | 0.031 | FC(F)(F)c1nc2cc(Oc3cccc(Cl)c3Cl)c(Cl)cc2[nH]1 |  |  |  |  |  | 
0.038 | 0.97 | 65.2 | 0.023 | Cn1c(C(F)(F)F)nc2cc(Oc3cccc4ccccc34)c(Cl)cc21 | inactive | 15 | 36 | 29 | 63 | 64
0.009 | 0.016 | 24 | 0.03 | Cn1c(C(F)(F)F)nc2cc(Oc3cccc(Cl)c3Cl)ccc21 |  | 54 | 58 | 62 | 80 | 46
0.019 | 0.11 | 4.1 | 0.063 | Cn1c(C(F)(F)F)nc2ccc(Oc3cccc(Cl)c3Cl)cc21 |  | 44 |  | 48 | 67 | 
 | 0.238 |  |  | Cn1c(C(F)(F)F)nc2cc(Cl)ccc21 |  |  |  |  | 39 | 
